Compound activity as filed in PubChem BioAssay.
ASAP1 inh – inhibitors of human ASAP1 ArfGAP activity, primary screen, biochemical, fluorescence polarization | Arf-GAP with SH3 domain, ANK repeat and PH domain-containing protein 1 (Homo sapiens), … | ASAP1-stimulated ARF1 GTP hydrolysis, GDP FP detection | hit rate 0.19% among 360,000 | inhibition, % at 16.5 µM; in the data active = inhibition above about 25%
Target sequence (Q9ULH1 325-724 limits assumed): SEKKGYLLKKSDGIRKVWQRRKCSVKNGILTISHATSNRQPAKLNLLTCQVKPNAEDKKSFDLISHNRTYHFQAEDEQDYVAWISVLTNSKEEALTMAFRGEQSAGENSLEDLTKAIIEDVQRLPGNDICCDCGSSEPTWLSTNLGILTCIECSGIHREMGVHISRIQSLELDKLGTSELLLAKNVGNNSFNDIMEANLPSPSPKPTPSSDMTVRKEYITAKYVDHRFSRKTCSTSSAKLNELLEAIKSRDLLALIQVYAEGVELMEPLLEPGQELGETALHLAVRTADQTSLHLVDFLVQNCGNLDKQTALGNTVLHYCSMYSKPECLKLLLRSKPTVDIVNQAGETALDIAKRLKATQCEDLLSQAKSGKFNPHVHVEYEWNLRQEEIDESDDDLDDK
SMARCA2 activ – SMARCA2 (BRM) function activators, primary screen, cell-based, luminescence, high throughput | MG213 cells, MMTV-luciferase reporter, dexamethasone, overnight | activation, % at 9.1 µM | hit rate 1% among 370,000; in the data active = activation above about 7.8%
ARFGAP1 inh – inhibitors of rat ARFGAP1 GAP activity, primary screen, biochemical, fluorescence polarization, GDP tracer; ADP-ribosylation factor GTPase-activating protein 1 (Rattus norvegicus), Q62848; Arfgap1-stimulated ARF1 GTP hydrolysis, GDP FP detection; inhibition, % at 16.5 µM; hit rate 0.26% among 360,000; AID 651572, 2012;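 active = inhibition above a per-plate limit, mean inhibition of low control wells plus 3 SD, cut at about 25% in these data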
Target sequence (Q62848 1-136 limits assumed): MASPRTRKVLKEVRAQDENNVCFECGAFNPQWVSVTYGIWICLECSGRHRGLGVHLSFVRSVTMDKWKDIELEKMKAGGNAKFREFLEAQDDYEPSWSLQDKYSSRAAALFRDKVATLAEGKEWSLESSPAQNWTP
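Assay system: Rat Arfgap1 GAP domain (His6, aa 1-136), purified enzyme | Buffer or medium: HEPES 25 mM pH 7.5, NaCl 150 mM, MgCl2, DTT | Schedule: GTP hydrolysis reaction 2 h at 25 °C | Signal: FP of antibody-bound GDP Alexa 633 tracer, ex 620/em 688 nm | Measure: Percent inhibition of Arfgap1-stimulated GTP hydrolysis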
esBAF inh – Bmi1 luciferase reporter increase in mESCs, primary screen, esBAF inhibitor project, mouse ES cells, Bmi1 luciferase knock-in, single point; 24 h; 100% = twice the neutral-well signal; reporter increase, % at 12.5 µM; hit rate 2% among 350,000; AID 602393, 2012; in the data active = activation above about 40%; inconclusive = no clear call, values can overlap the other calls;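 note: a rise in the Bmi1 reporter signal indicates esBAF inhibition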
Large screens that a line does not name were inactive. Most compounds without a hit are left out; they make up all but 2.6% or so of the library.

O=C(NNC(=S)Nc1ccccc1Cl)c1ccccc1Br	esBAF inh 66
CCc1ccc2oc(C(=O)Nc3nonc3C)c(C)c2c1	esBAF inh 78.1
O=C(Cc1cccnc1)N[C@@H]1CC[C@H](CCNS(=O)(=O)c2ccccc2Cl)O[C@H]1CO	none (no result: ASAP1 inh, SMARCA2 activ, ARFGAP1 inh)
Cc1noc(C(=O)Nc2cccc(Cl)c2)c1Cl	esBAF inh 55.8
O=C(C[C@H]1CC[C@@H]2[C@H](COC[C@H](O)CN2Cc2ccccc2)O1)NCc1ccccc1Cl	none (no result: ASAP1 inh, SMARCA2 activ, ARFGAP1 inh)
Cc1nn(C(=O)c2cc3sccc3[nH]2)c(C)c1C	esBAF inh 84.2
Cc1ccc(CONC(=O)c2ccc(C)cc2)cc1	esBAF inh 44
Clc1cccc(CSc2ncnc3c2ncn3C2CCCCO2)c1 (configuration not stated)	esBAF inh 75.9
CN(C)C(=O)c1ccc(-c2ccc([C@@H]3[C@H](C#N)N(C(=O)C4CCC4)[C@H]3CO)cc2)cc1	none (no result: ASAP1 inh, SMARCA2 activ, ARFGAP1 inh)
CC(C)(C)C(=O)NC(=S)NCCc1ccccc1	esBAF inh 43
c1ccc(CNc2ncnc3c2ncn3C2CCCCO2)cc1 (configuration not stated)	esBAF inh 46.3
Cc1cc(=O)cc(C)n1-c1ccc(Cl)cc1	none (no result: esBAF inh)
Cc1ccc(C)c(OCC(O)CN2CCC(CN3C(=O)c4cccc5cccc(c45)C3=O)CC2)c1 (configuration not stated)	none (no result: esBAF inh)
COc1ccc(CN=C2Nc3ccccc3CS2)cc1	esBAF inh 61
O=C(NCCCNC(=O)c1ccco1)c1ccc(Cl)cc1	none
CCc1sc(N2C(=O)C3C4CCC(C4=C(C)C)C3C2=O)nc1-c1ccccc1 (configuration not stated)	esBAF inh 54.3
CC(C)CCn1cnc2c(NCc3ccccc3)ncnc21	esBAF inh 46.2
COc1ccccc1C(=O)NCC(=O)Nc1ccc2c(c1)OCO2	none
Cc1ccccc1-c1nnc(-c2ccccc2)o1	esBAF inh 43.1
CCCCN(C=O)c1c(CC)nc2c(OCC(=O)c3ccc(F)cc3)cccn12	SMARCA2 activ 7.9
O=C(OCC(=O)c1cccs1)c1ccccc1	esBAF inh 47.4
Cc1ccc(C(=O)Nc2cccc(C(=O)NC3CCCC3)c2)cc1	esBAF inh 49.8
CO[C@H]1CN(C)C(=O)c2ccc(NC(=O)Nc3ccccc3)cc2OC[C@@H](C)N(C(=O)Nc2c(C)noc2C)C[C@@H]1C	none (no result: ASAP1 inh, SMARCA2 activ, ARFGAP1 inh)
O=C(N/N=C1\CCCc2ccccc21)c1ccccc1Cl	none (no result: esBAF inh)
[O-]/[N+](=N\Nc1ccc(Cl)cc1)c1ccccc1	esBAF inh 52.0
CCNc1nc(NCC)nc(N/N=C/c2ccc(OC)cc2)n1	none (no result: esBAF inh)
Cc1ccc(S(=O)(=O)NCc2ccccc2)cc1C(=O)N1CC(C)CC(C)C1 (configuration not stated)	none
C[C@@H]1CCCCO[C@@H](CN(C)S(=O)(=O)c2cn(C)cn2)[C@@H](C)CN([C@@H](C)CO)C(=O)c2cc(NS(=O)(=O)c3cccs3)ccc2O1	none (no result: ASAP1 inh, SMARCA2 activ, ARFGAP1 inh)
CCCCN1C(=S)NC[C@@H]1Cc1cccc2ccccc12	esBAF inh 59.0
CCCC(=O)Nc1ccc2c(c1)OC[C@H](C)NC[C@@H](C)[C@@H](OC)CN(C)C2=O	none (no result: ASAP1 inh, SMARCA2 activ, ARFGAP1 inh)
O=C(NC(=S)Nc1cccc(O)c1)C12CC3CC(CC(C3)C1)C2	esBAF inh 47.1
COC(C(=O)N1CCC(n2nccc2NC(=O)C2CC2)CC1)c1ccccc1 (configuration not stated)	esBAF inh 44
C[C@H](CO)N1C[C@H](C)[C@@H](CN(C)C(=O)NC2CCCCC2)Oc2ccc(NS(=O)(=O)c3ccc(Cl)cc3)cc2CC1=O	none (no result: ASAP1 inh, SMARCA2 activ, ARFGAP1 inh)
Cc1cnc(C(=O)Nc2ccc(OC(F)(F)F)cc2)cn1	esBAF inh 44
Cn1nc(C(=O)Nc2ccccc2N2CCOCC2)ccc1=O	none
CCN(Cc1ccccc1)c1ccc(/C=C(\C#N)c2ccccn2)cc1	esBAF inh 77
O=C(CSc1nnc(-c2ccncc2)o1)Nc1cccc(F)c1	esBAF inh 56.2
Cc1ccc(S(=O)(=O)Nc2ccc3c(c2)C(=O)N([C@@H](C)CO)C[C@H](C)[C@@H](CN(C)S(=O)(=O)c2ccc(C)cc2)OCCCC[C@@H](C)O3)cc1	none (no result: ASAP1 inh, SMARCA2 activ, ARFGAP1 inh)
COc1ccc(C2CC(c3ccc(Br)cc3)=NN2C(=S)Nc2ccccc2)cc1 (configuration not stated)	esBAF inh 44.6
CCC(=O)c1ccc(OCc2ccc(C(=O)OC)cc2)cc1	esBAF inh 60.0
O=C(N/N=C/C=C/c1ccccc1[N+](=O)[O-])c1ccncc1	none (no result: esBAF inh)
COc1cc(NC(=O)CSc2nccc(C)n2)c(C(=O)O)cc1OC	none
O=C(NNC(=S)Nc1ccccc1)c1ccc(O)cc1	esBAF inh 78
C[C@@H]1CCCCO[C@H](CN(C)C(=O)Nc2cccc3ccccc23)[C@H](C)CN([C@@H](C)CO)C(=O)c2cc(NC(=O)CCC(F)(F)F)ccc2O1	esBAF inh 45 (no result: ASAP1 inh, SMARCA2 activ, ARFGAP1 inh)
Cc1cc(C)c2nc(NCc3ccccc3O)sc2c1	esBAF inh 45
COc1cc(C(=O)Nc2ccc(C(C)=O)cc2)c(Br)c(OC)c1OC	esBAF inh 47.6
C[C@@H]1CN([C@@H](C)CO)C(=O)c2cc(C3=CCCCC3)cnc2O[C@@H]1CN(C)Cc1ccc(C(=O)O)cc1	none (no result: ASAP1 inh, SMARCA2 activ, ARFGAP1 inh)
C[C@@H]1CN([C@@H](C)CO)C(=O)c2cc(NC(=O)Cc3ccccc3)ccc2O[C@@H](C)CCCCO[C@H]1CN(C)Cc1ccncc1	none (no result: ASAP1 inh, SMARCA2 activ, ARFGAP1 inh)
Cc1cc(/C=C2\SC(=S)N(Cc3ccco3)C2=O)c(C)n1-c1cccnc1	esBAF inh 43.4
CC(=O)Nc1ccc(Nc2nccc(C)n2)cc1	none
COc1ccc(NC(=O)Nc2ccc3c(c2)[C@@H]2C[C@@H](CC(=O)N(C)C)O[C@@H](CO)[C@@H]2O3)cc1	none (no result: ASAP1 inh, SMARCA2 activ, ARFGAP1 inh)
CCOc1ccc(C(=O)N2CCc3ccccc32)cc1	esBAF inh 50
CC1Cc2ccccc2N1C(=O)c1ccc(Br)o1 (configuration not stated)	esBAF inh 92
C[C@@H]1CN([C@H](C)CO)C(=O)c2cc(NC(=O)Nc3ccc4c(c3)OCO4)ccc2O[C@@H](C)CCCCO[C@H]1CN(C)S(=O)(=O)c1ccccc1	none (no result: ASAP1 inh, SMARCA2 activ, ARFGAP1 inh)
CN(C)CCNC(=O)c1cccc(-c2cnc3c(NC=O)cc(-c4cc(F)c(F)c(F)c4)cn23)c1	none
NC1=NC(=O)/C(=C/c2ccc(OCC(=O)O)cc2)S1	none
CCOC(=O)CC1COCCN1C(=O)c1ccc2oc(Cc3ccccc3)nc2c1 (configuration not stated)	esBAF inh 51.8
CCOc1nc(NCc2ccco2)nc(Nc2ccccc2F)n1	esBAF inh 67
CCc1[nH]nc(C(=O)NC2CCCc3c2cnn3-c2cc(C)cc(C)c2)c1C (configuration not stated)	esBAF inh 66.2
CN1C(=O)/C(=C2\SC(N3CCCCCC3)=NC2=O)c2ccccc21	esBAF inh 46
Cc1cc(Cl)c2oc(C(=O)N3CCN(C4CCS(=O)(=O)C4)CC3)c(C)c2c1 (configuration not stated)	none
Fc1ccc(CSc2ccc(-c3ccco3)nn2)cc1	none (no result: esBAF inh)
c1ccc(-c2nc3c4ccccc4ccn3c2CN2CCOCC2)cc1	none
O=C(Nc1ccc(F)cc1)N1CCCCN2[C@H](CO)[C@@H](c3ccc(C#CC4CC4)cc3)[C@H]2C1	none (no result: ASAP1 inh, SMARCA2 activ, ARFGAP1 inh)
